Source: publication PMC3985699 (Journal of the American Chemical Society, 2014)
pIC50: −log10 of the molar value. Values after ≈ are worked out from the molar mass of the structure shown.

Columns and labels:
[1] = test system: S. aureus; experiment: Initial antibacterial screen of in silico hits; format: cell-based, Staphylococcus aureus; conditions: initial screening of in silico hits
[2] = test system: E. faecium; experiment: Initial antibacterial screen of in silico hits; format: cell-based, Enterococcus faecium; conditions: initial screening of in silico hits
[3] = test system: S. aureus ATCC 29213; experiment: MIC by microdilution; format: cell-based; conditions: Staphylococcus aureus, ATCC29213
Summary of the method: (§1)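 S. aureus was tested by CLSI broth microdilution in cation-adjusted Mueller Hinton II broth, final inoculum 5 × 10⁵ CFU/mL, 35 °C, read after 16–20 or 20–24 h; oxacillin was tested with 2% NaCl. MIC was the lowest concentration without visible growth, in triplicate. For ATCC 29213, inocula of 5 × 10⁶ and 5 × 10⁷ CFU/mL were also tested.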

[4] = test system: S. aureus ATCC 27660; experiment: MIC by microdilution; format: cell-based; conditions: Staphylococcus aureus, ATCC27660
Summary of the method: as §1

[5] = test system: S. aureus NRS100 (COL); experiment: MIC by microdilution; format: cell-based; conditions: Staphylococcus aureus
Summary of the method: as §1

[6] = test system: S. aureus NRS119; experiment: MIC by microdilution; format: cell-based; conditions: Staphylococcus aureus
Summary of the method: as §1

[7] = test system: S. aureus NRS120; experiment: MIC by microdilution; format: cell-based; conditions: Staphylococcus aureus
Summary of the method: as §1

[8] = test system: S. aureus VRS1; experiment: MIC by microdilution; format: cell-based; conditions: Staphylococcus aureus, MRSA
Summary of the method: as §1

[9] = test system: S. aureus VRS2; experiment: MIC by microdilution; format: cell-based; conditions: Staphylococcus aureus, MRSA
Summary of the method: as §1

[10] = test system: S. epidermis ATCC 35547; experiment: MIC by microdilution; format: cell-based
Summary of the method: (§2)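 CLSI broth microdilution in cation-adjusted Mueller Hinton II broth, final inoculum 5 × 10⁵ CFU/mL. Plates incubated at 35 °C and read after 16–20 or 20–24 h depending on species. MIC taken as the lowest concentration with no visible growth. All determinations in triplicate.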

[11] = test system: S. hemolyticus ATCC 29970; experiment: MIC by microdilution; format: cell-based; conditions: Streptococcus pyogenes, ATCC29970
[12] = test system: S. oralis ATCC 9811; experiment: MIC by microdilution; format: cell-based; conditions: Streptococcus oralis, ATCC9811
Summary of the method: (§3)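 Streptococcal MICs came from CLSI broth microdilution in cation-adjusted Mueller Hinton II broth with 5% lysed horse blood. Final inoculum 5 × 10⁵ CFU/mL, incubation at 35 °C, read after 16–20 or 20–24 h depending on species. MIC was the lowest concentration without visible growth, determined in triplicate.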

[13] = test system: S. pyogenes ATCC 49399; experiment: MIC by microdilution; format: cell-based; conditions: Streptococcus pyogenes, ATCC49399
Summary of the method: as §3

[14] = test system: E. faecalis ATCC 29212; experiment: MIC by microdilution; format: cell-based; conditions: Enterococcus faecalis, ATCC29212
Summary of the method: as §2

[15] = test system: E. faecalis 201 (Van S); experiment: MIC by microdilution; format: cell-based; conditions: Enterococcus faecalis
Summary of the method: as §2

[16] = test system: E. faecium 119–39A (Van S); experiment: MIC by microdilution; format: cell-based; conditions: Enterococcus faecium
Summary of the method: as §2

[17] = test system: E. faecium 106 (Van R); experiment: MIC by microdilution; format: cell-based; conditions: Enterococcus faecium
Summary of the method: as §2

[18] = test system: E. faecium NCTC 7171; experiment: MIC by microdilution; format: cell-based; conditions: Enterococcus faecium, NCTC7171
Summary of the method: as §2

[19] = Hemolysis assay; format: cell-based, horse; conditions: horse, washed red blood cells from horse whole blood
[20] = Pharmacokinetics in mice; format: in vivo; conditions: for volume of distribution (in words): single 50 mg/kg iv
Summary of the method: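 Female ICR mice received a single 50 mg/kg dose, either iv in 10% DMSO/25% Tween-80/65% water or po by gavage (n = 3 per time point). Terminal blood was taken at 2 min–24 h after iv and 0.5–48 h after po, then centrifuged for plasma. Plasma was precipitated with acetonitrile containing internal standard and analysed by C18 UPLC-ESI(+)-MRM against calibration curves in blank mouse plasma.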

[21] = target: purified recombinant PBP2a (Staphylococcus aureus, UniProt P07944); experiment: Continuous spectrophotometric PBP2a inhibition assay with nitrocefin; format: biochemical, MRSA
[22] = test system: S. aureus ATCC 27660 (MRSA); experiment: Mouse peritonitis infection model; format: in vivo, Staphylococcus aureus; conditions: mice, antibiotic 3 vs 4
Summary of the method: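 Female ICR mice (6–8 weeks, 17–20 g) were infected intraperitoneally with 0.5 mL MRSA ATCC 27660 at 5 × 10⁷ CFU/mL in 5% mucin. The inoculum was grown in brain heart infusion and adjusted to OD540 0.5. A single oral gavage dose was given 1 h post-infection (n = 6/group), with linezolid 10 mg/kg as positive control. Survival was monitored over 2 days.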

[23] = test system: peptidoglycan synthesis of S. aureus; experiment: Macromolecular synthesis assay, D-[2,3-3H]-alanine incorporation; format: cell-based, Staphylococcus aureus; conditions: S. aureus ATCC 29213, logarithmic phase; 0.25 and 0.5 μg/mL
Summary of the method: (§4)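 Mid-exponential S. aureus ATCC 29213 in brain heart infusion was labelled with 1 μCi/mL ³H-precursor for 10 min at 37 °C before test compound addition (0.25, 0.5 μg/mL). Controls: ciprofloxacin (thymidine), rifampicin (uridine), tetracycline (leucine), fosfomycin (alanine). Samples every 20 min up to 2 h, precipitated in 20% cold TCA, filtered, scintillation-counted. Triplicates, repeated at least twice; % inhibition versus control.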

[24] = test system: RNA synthesis (transcription) of S. aureus; experiment: Macromolecular synthesis assay, [5-3H]-uridine incorporation; format: cell-based, Staphylococcus aureus; conditions: S. aureus ATCC 29213, logarithmic phase; 0.25 and 0.5 μg/mL
Summary of the method: as §4

[25] = test system: protein synthesis (translation) of S. aureus; experiment: Macromolecular synthesis assay, L-[4,5-3H]-leucine incorporation; format: cell-based, Staphylococcus aureus; conditions: S. aureus ATCC 29213, logarithmic phase; 0.25 and 0.5 μg/mL
Summary of the method: as §4

[26] = test system: DNA synthesis (replication) of S. aureus; experiment: Macromolecular synthesis assay, [methyl-3H]-thymidine incorporation; format: cell-based, Staphylococcus aureus; conditions: S. aureus ATCC 29213, logarithmic phase; 0.25 and 0.5 μg/mL
Summary of the method: as §4

[27] = test system: T7 polymerase transcription of the dacB gene encoding E. coli PBP4; experiment: In vitro transcription assay; format: biochemical; conditions: 0.5, 5, 50 and 160 μg/mL, 2 h at 37 °C
Summary of the method: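 Template was pET24a carrying E. coli K12 dacB without the 90-bp signal-peptide region, linearized with XhoI, 2 μL at 0.5 μg/μL per reaction. Run with a T7 transcription kit, test compound or negative control, then iced. DNaseI (37 °C, 15 min) and EDTA with 65 °C for 10 min followed. Transcripts diluted 30-fold and run on a 1% denaturing formaldehyde gel in MOPS pH 7.0.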

[28] = test system: E. coli S30 extract coupled transcription and translation system; experiment: In vitro transcription/translation assay; format: biochemical; conditions: concentrations of up to 160 μg/mL (80-fold above the MIC)
Summary of the method: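 The coupled system used the E. coli S30 extract (circular DNA) with a pUC19 lacZ template. Test compound was added at 0.5, 5, 50 and 160 μg/mL alongside a negative control. Reactions ran 2 h at 37 °C and were stopped on ice for 5 min. β-Galactosidase was quantified by o-nitrophenyl-β-D-galactoside hydrolysis, read at 420 nm against a standard curve.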

[29] = ICR, mouse, plasma, iv, 50 mg/kg
[30] = female, ICR, mouse, plasma, po, 50 mg/kg

Sequence of purified recombinant PBP2a (P07944 whole entry): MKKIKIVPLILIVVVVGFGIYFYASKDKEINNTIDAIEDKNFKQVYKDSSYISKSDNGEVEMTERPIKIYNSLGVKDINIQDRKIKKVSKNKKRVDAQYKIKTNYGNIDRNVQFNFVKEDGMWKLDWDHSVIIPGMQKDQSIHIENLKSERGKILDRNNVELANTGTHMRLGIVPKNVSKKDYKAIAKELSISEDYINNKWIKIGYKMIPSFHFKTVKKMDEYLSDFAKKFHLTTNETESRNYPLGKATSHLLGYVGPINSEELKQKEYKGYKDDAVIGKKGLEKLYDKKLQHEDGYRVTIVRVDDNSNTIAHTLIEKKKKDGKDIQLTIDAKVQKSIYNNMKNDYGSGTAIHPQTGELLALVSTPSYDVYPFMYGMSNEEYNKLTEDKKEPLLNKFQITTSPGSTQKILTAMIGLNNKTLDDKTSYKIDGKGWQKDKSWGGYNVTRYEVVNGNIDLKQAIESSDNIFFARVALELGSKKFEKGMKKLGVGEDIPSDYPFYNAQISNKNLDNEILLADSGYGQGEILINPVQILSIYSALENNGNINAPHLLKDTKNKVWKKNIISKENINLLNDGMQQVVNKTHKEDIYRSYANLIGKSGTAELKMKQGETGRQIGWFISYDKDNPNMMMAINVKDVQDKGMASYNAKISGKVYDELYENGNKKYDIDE

| Structure (SMILES) | MIC [3] | MIC [4] | MIC [5] | MIC [6] | MIC [7] | MIC [8] | MIC [9] | MIC [10] | MIC [11] | MIC [12] | MIC [13] | MIC [14] | MIC [15] | MIC [16] | MIC [17] | MIC [18] | hemolysis at 1 h, 64 μg/mL [19] | AUC(0-inf) [20, 29] | Vd [20, 29] | volume of distribution (in words) ([20]; mice) | further results |
| --- | --- | --- | --- | --- | --- | --- | --- | --- | --- | --- | --- | --- | --- | --- | --- | --- | --- | --- | --- | --- | --- |
| Fc1ccc(-c2nc(-c3ccc(Oc4ccc(C(F)(F)F)cc4)cc3)no2)cc1 [Compound 1, 5-(4-Fluorophenyl)-3-(4-(4-(trifluoromethyl)phenoxy)phenyl)-1,2,4-oxadiazole] | – | – | – | – | – | – | – | – | – | – | – | – | – | – | – | – | – | – | – | – | MIC (in words) [1]: poor but reproducible MIC; MIC (in words) [2]: poor but reproducible MIC |
| Oc1ccc(-c2nc(-c3ccc(Oc4ccccc4)cc3)no2)cc1 [Compound 2, 4-(3-(4-Phenoxyphenyl)-1,2,4-oxadiazol-5-yl)phenol] | 2 µg/mL (≈ 6.05 µM) | 2 µg/mL (≈ 6.05 µM) | 2 µg/mL (≈ 6.05 µM) | 2 µg/mL (≈ 6.05 µM) | 2 µg/mL (≈ 6.05 µM) | 2 µg/mL (≈ 6.05 µM) | 2 µg/mL (≈ 6.05 µM) | 2 µg/mL (≈ 6.05 µM) | 2 µg/mL (≈ 6.05 µM) | 32 µg/mL (≈ 96.9 µM) | 32 µg/mL (≈ 96.9 µM) | 2 µg/mL (≈ 6.05 µM) | 2 µg/mL (≈ 6.05 µM) | 1 µg/mL (≈ 3.03 µM) | 2 µg/mL (≈ 6.05 µM) | 1 µg/mL (≈ 3.03 µM) | 3% | 23000 ng·h/mL | 0.86 L/kg | large volume of distribution | clearance [20, 29]: 36.2 mL/min/kg; pIC50 [21]: 4.92 |
| Oc1ccc(-c2nc(-c3ccc(Oc4ccc(C(F)(F)F)cc4)cc3)no2)cc1 [Compound 3, 4-(3-(4-(4-(Trifluoromethyl)phenoxy)phenyl)-1,2,4-oxadiazol-5-yl)phenol] | 2 µg/mL (≈ 5.02 µM) | 2 µg/mL (≈ 5.02 µM) | 2 µg/mL (≈ 5.02 µM) | 2 µg/mL (≈ 5.02 µM) | 2 µg/mL (≈ 5.02 µM) | 2 µg/mL (≈ 5.02 µM) | 2 µg/mL (≈ 5.02 µM) | 2 µg/mL (≈ 5.02 µM) | 2 µg/mL (≈ 5.02 µM) | 32 µg/mL (≈ 80.3 µM) | > 32 µg/mL | 2 µg/mL (≈ 5.02 µM) | 2 µg/mL (≈ 5.02 µM) | 1 µg/mL (≈ 2.51 µM) | 2 µg/mL (≈ 5.02 µM) | 2 µg/mL (≈ 5.02 µM) | 3% | 44200 ng·h/mL | 0.37 L/kg | moderate volume of distribution | AUC(0-inf) [20, 30]: 43700 ng·h/mL; Cmax [20, 30]: 2500 ng/mL; Tmax [20, 30]: 2 h; higher systemic exposure relative to comparator compound ([20]; mice, 50 mg/kg iv, compound 3 vs compound 2, compound 4 vs compound 3): 2 fold; efficacy following po dosing (comparison) [22]: superior efficacy; inhibition of peptidoglycan synthesis [23]: inhibited peptidoglycan synthesis; inhibition of transcription [24]: did not inhibit; inhibition of translation [25]: did not inhibit; inhibition of replication (DNA synthesis) [26]: did not inhibit; effect on dacB mRNA band intensities [27]: no effect; effect on β-galactosidase formation [28]: no effect; pIC50 [21]: 4.70 |
